According to ChEMBL document CHEMBL1177643, “Synthesis, DNA-binding ability and anticancer activity of benzothiazole/benzoxazole-pyrrolo[2,1-c][1,4]benzodiazepine conjugates” (Bioorg Med Chem, 2010):
Where “and” joins values, the source holds several entries; their conditions need not be identical. Equal values may be shown once.

Legend:
Mus musculus [1] = assay: Toxicity in SCID mouse assessed as weight loss at 30 mg/kg, ip; type: organism-based; set-up: dose 30 mg/kg, route intraperitoneal; conditions: in vivo
In short: (§1)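 HT29 xenograft-bearing scid mice dosed ip at 5 or 10 mg/kg on days 1, 5 and 9 (q4d), totalling 15 or 30 mg/kg. Vehicle-treated control group. Body weight, survival and signs of overt toxicity were recorded over the 35-day study.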

Mus musculus [2] = assay: Toxicity in SCID mouse assessed as weight loss at 15 mg/kg, ip; type: organism-based; set-up: dose 15 mg/kg, route intraperitoneal; conditions: in vivo; in short: as §1
HT-29 [3] = assay: Antitumor activity against human HT-29 cells xenografted in SCID mouse assessed as reduction tumor volume at 30 mg/kg, ip measured on day 9; type: functional; conditions: route intraperitoneal
In short: (§2)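 HT29 xenografts in scid mice; dosing ip on days 1, 5 and 9 (q4d), 5 or 10 mg/kg per dose (total 15 or 30 mg/kg); vehicle control group. Tumour volume, body weight and toxicity followed for 35 days. Relative tumour volume = volume on given day / volume on day 1; T/C = mean RTV treated / mean RTV control.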

HT-29 [4] = assay: Antitumor activity against human HT-29 cells xenografted in SCID mouse assessed as reduction tumor volume at 15 mg/kg, ip measured on day 35; type: functional; conditions: route intraperitoneal; in short: as §2
HT-29 [5] = assay: Antitumor activity against human HT-29 cells xenografted in SCID mouse assessed as reduction tumor volume at 30 mg/kg, ip measured on day 17; type: functional; conditions: route intraperitoneal; in short: as §2
HT-29 [6] = assay: Antitumor activity against human HT-29 cells xenografted in SCID mouse assessed as reduction tumor volume at 30 mg/kg, ip measured on day 35; type: functional; conditions: route intraperitoneal; in short: as §2
A-375 [7] = assay: Cell cycle arrest in human A375 cells assessed as accumulation at G0 phase at 0.5 uM after 24 hrs using propidium iodide staining by flow cytometry; type: functional
In short: (§3)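 A375 cells (5×10^5) grown 24 h, then exposed to compound 24 h (DMSO control). Trypsin–EDTA harvest, fixed in ice-cold 70% ethanol at 4 °C 30 min, RNase A 37 °C 30 min, propidium iodide staining. DNA content measured by flow cytometry on 20,000 events, gated as sub-G1/G0, G1, S and G2/M.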

HT-29 [8] = assay: Antitumor activity against human HT-29 cells xenografted in SCID mouse assessed as reduction tumor volume at 30 mg/kg, ip measured on day 5; type: functional; conditions: route intraperitoneal; in short: as §2
A-375 [9] = assay: Cell cycle arrest in human A375 cells assessed as accumulation at G0/G1 phase at 1 uM after 24 hrs using propidium iodide staining by flow cytometry; type: functional; in short: as §3
A-375 [10] = assay: Cell cycle arrest in human A375 cells assessed as accumulation at G2/M phase at 0.5 uM after 24 hrs using propidium iodide staining by flow cytometry; type: functional; in short: as §3
A-375 [11] = assay: Cell cycle arrest in human A375 cells assessed as accumulation at S phase at 0.5 uM after 24 hrs using propidium iodide staining by flow cytometry; type: functional; in short: as §3
HT-29 [12] = assay: Antitumor activity against human HT-29 cells xenografted in SCID mouse assessed as reduction tumor volume at 30 mg/kg, ip measured on day 14; type: functional; conditions: route intraperitoneal; in short: as §2
HT-29 [13] = assay: Antitumor activity against human HT-29 cells xenografted in SCID mouse assessed as reduction tumor volume at 15 mg/kg, ip measured on day 9; type: functional; conditions: route intraperitoneal; in short: as §2
HT-29 [14] = assay: Antitumor activity against human HT-29 cells xenografted in SCID mouse assessed as reduction tumor volume at 30 mg/kg, ip measured on day 1; type: functional; conditions: route intraperitoneal; in short: as §2
A-375 [15] = assay: Cell cycle arrest in human A375 cells assessed as accumulation at G2/M phase at 1 uM after 24 hrs using propidium iodide staining by flow cytometry; type: functional; in short: as §3
HT-29 [16] = assay: Antitumor activity against human HT-29 cells xenografted in SCID mouse assessed as reduction tumor volume at 15 mg/kg, ip measured on day 21; type: functional; conditions: route intraperitoneal; in short: as §2
A-375 [17] = assay: Cell cycle arrest in human A375 cells assessed as accumulation at G0 phase at 1 uM after 24 hrs using propidium iodide staining by flow cytometry; type: functional; in short: as §3
Mus musculus [18] = assay: Toxicity in SCID mouse assessed as mortality at 15 mg/kg, ip; type: organism-based; set-up: dose 15 mg/kg, route intraperitoneal; conditions: in vivo; in short: as §1
HT-29 [19] = assay: Antitumor activity against human HT-29 cells xenografted in SCID mouse assessed as reduction tumor volume at 30 mg/kg, ip measured on day 25; type: functional; conditions: route intraperitoneal; in short: as §2
HT-29 [20] = assay: Antitumor activity against human HT-29 cells xenografted in SCID mouse assessed as reduction tumor volume at 15 mg/kg, ip measured on day 1; type: functional; conditions: route intraperitoneal; in short: as §2
A-375 [21] = assay: Cell cycle arrest in human A375 cells assessed as accumulation at sub-G0 phase at 1 uM after 24 hrs using propidium iodide staining by flow cytometry; type: functional; in short: as §3
A-375 [22] = assay: Cell cycle arrest in human A375 cells assessed as accumulation at G1 phase at 1 uM after 24 hrs using propidium iodide staining by flow cytometry; type: functional; in short: as §3
HT-29 [23] = assay: Antitumor activity against human HT-29 cells xenografted in SCID mouse assessed as reduction tumor volume at 15 mg/kg, ip measured on day 32; type: functional; conditions: route intraperitoneal; in short: as §2

## COc1cc(-c2nc3ccccc3s2)ccc1OCCCCCOc1cc2c(cc1OC)C(=O)N1CCC[C@H]1C=N2
Mus musculus [1]
  Activity: Non-toxic
Mus musculus [2]
  Activity: Non-toxic
HT-29 [3]
  T/C: 0.78%
HT-29 [4]
  T/C: 0.82% and 0.14%
HT-29 [5]
  T/C: 0.81%
HT-29 [6]
  T/C: 0.68%
A-375 [7]
  Activity: 2.13%
HT-29 [8]
  T/C: 0.85%
A-375 [9]
  Activity: 64.26%
A-375 [10]
  Activity: 15.96%
A-375 [11]
  Activity: 64.95%
HT-29 [12]
  T/C: 0.66%
HT-29 [13]
  T/C: 0.49%
HT-29 [14]
  T/C: 1%
A-375 [15]
  Activity: 20.32%
HT-29 [16]
  T/C: 0.65% and 0.2%
A-375 [17]
  Activity: 2.7%
Mus musculus [18]
  Activity: Non-toxic
HT-29 [19]
  T/C: 0.67%
HT-29 [20]
  T/C: 1%
A-375 [21]
  Activity: 2.7%
A-375 [22]
  Activity: 61.56%
HT-29 [23]
  T/C: 0.76% and 0.16%
